According to ChEMBL document CHEMBL1671729, “In vivo protection provided by a synthetic new alpha-galactosyl ceramide analog against bacterial and viral infections in murine models” (2010):
The source made the active and inactive calls. The calls are words filed in the database; no cut-off is given here.

Tests used:
[1] = system: Staphylococcus aureus; assay: Antibacterial activity against luminescent Staphylococcus aureus Xen29 infected in BALB/c mouse deep thigh wound infection model assessed as reduction in bacterial load at 150 ug/kg, ip administered 3 hrs post infection by iVIS in-vivo imaging system; type: functional, organism-based
Outline: (§1)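 Female BALB/c mice were infected in the left posterior thigh muscle with 3 × 10^8 CFU luminescent S. aureus Xen29 in 200 μl PBS. Glycolipid at 150 μg/kg or vehicle was given i.p. at 3 h, 0 h or 6 h post-infection. Live mice were imaged at 48 h, and RLU per mouse was compared by one-way ANOVA with Tukey posttest.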

[2] = system: Japanese encephalitis virus; assay: (§2) Antiviral activity against Japanese encephalitis virus RP-9 infected in C57BL/6 mouse assessed as mouse survival rate at 1 ug, ip administered one day before and 1 day after viral infection measured after 25 days post infection relative to solvent treated control; type: functional
[3] = system: Novosphingobium capsulatum; assay: Antibacterial activity against Sphingomonas capsulata ATCC 14666 infected in C57BL/6 mouse assessed as reduction in lung bacterial load at 100 ug/kg, ip administered 2 hrs post infection measured 24 hrs post infection; type: functional, organism-based
[4] = system: Novosphingobium capsulatum; assay: Antibacterial activity against Sphingomonas capsulata ATCC 14666 infected in C57BL/6 mouse assessed as reduction in lung bacterial load at 50 ug/kg, ip administered 2 hrs post infection measured 24 hrs post infection; type: functional, organism-based
[5] = system: Japanese encephalitis virus; assay: Antiviral activity against Japanese encephalitis virus RP-9 infected in C57BL/6 mouse assessed as mouse survival rate at 1 ug, ip administered simultaneously with viral infection measured after 25 days post infection relative to solvent treated control; type: functional
[6] = system: Japanese encephalitis virus; assay: as §2, with “infected in CD8-alpha chain-knockout immunodeficient C57BL/6 mouse” for “infected in C57BL/6 mouse”; type: functional
[7] = system: Japanese encephalitis virus; assay: Antiviral activity against Japanese encephalitis virus RP-9 infected in Stat-1-knockout immunodeficient C57BL/6 mouse assessed as mouse survival rate at 1 ug, ip administered one day before and 1 day after viral infection measured after 25 days post infection relative to solvent treated control; type: functional
[8] = system: Japanese encephalitis virus; assay: Antiviral activity against Japanese encephalitis virus RP-9 infected in C57BL/6 mouse assessed as mouse survival rate at 1 ug, ip administered one day after viral infection measured after 25 days post infection relative to solvent treated control; type: functional
[9] = system: Japanese encephalitis virus; assay: Antiviral activity against Japanese encephalitis virus RP-9 infected in C57BL/6 mouse assessed as mouse survival rate at 1 ug, ip administered one day before viral infection measured after 25 days post infection relative to solvent treated control; type: functional
[10] = system: Japanese encephalitis virus; assay: Antiviral activity against Japanese encephalitis virus RP-9 infected in Ig-mu chain-knockout immunodeficient C57BL/6 mouse assessed as mouse survival rate at 1 ug, ip administered one day before and 1 day after viral infection measured after 25 days post infection relative to solvent treated control; type: functional, organism-based
[11] = system: Staphylococcus aureus; assay: Antibacterial activity against luminescent Staphylococcus aureus Xen29 infected in BALB/c mouse deep thigh wound infection model assessed as reduction in bacterial load at 150 ug/kg, ip administered immediately after infection measured 48 hrs post infection by iVIS in-vivo imaging system; type: functional, organism-based; outline: as §1
[12] = system: Staphylococcus aureus; assay: Antibacterial activity against luminescent Staphylococcus aureus Xen29 infected in BALB/c mouse deep thigh wound infection model assessed as reduction in bacterial load at 150 ug/kg, ip administered 6 hr post infection after infection measured 48 hrs post infection by iVIS in-vivo imaging system; type: functional, organism-based; outline: as §1

SMILES: CCCCCCCCCCCCCCCCCCCCCCCCCC(=O)N[C@@H](CO[C@H]1O[C@H](CO)[C@H](O)[C@H](O)[C@H]1O)[C@H](O)[C@H](O)CCCCCCCCCCCCCC [RGI-7000]
- inhibition [1]: Active
- Survival [2]: 57%
- inhibition [3]: Active

SMILES: CCCCCCCCCCCCCC[C@@H](O)[C@@H](O)[C@H](CO[C@H]1O[C@H](CO)[C@H](O)[C@H](O)[C@H]1O)NC(=O)CCCCCCCc1ccc(F)cc1
- Survival [2]: 57%
- inhibition [4]: Active

SMILES: CCCCCCCCCCCCCCC[C@@H](O)[C@H](CO[C@H]1O[C@H](C(=O)O)[C@H](O)[C@H](O)[C@H]1O)NC(=O)CCCCCCCCCCCCC
- inhibition [3]: inactive

SMILES: CCCCCCCCCCCCCCCCCCCCCCCCCC(=O)N[C@@H](CO[C@H]1O[C@H](CO)[C@H](O)[C@H](OS(=O)(=O)O)[C@H]1O)[C@H](O)[C@H](O)CCCCCCCCCCCCCC
- inhibition [3]: inactive

SMILES: CCCCCCCCCCCCCC[C@@H](O)[C@@H](O)[C@H](CO[C@H]1O[C@H](CO)[C@H](O)[C@H](O)[C@H]1O)NC(=O)CCCCCCCc1ccccc1
- inhibition [3]: Active

SMILES: CCCCCCCCCCCCCCCCCCCCCCCCCC(=O)N[C@@H](CO[C@H]1O[C@H](C(=O)O)[C@H](O)[C@H](O)[C@H]1O)[C@H](O)[C@H](O)CCCCCCCCCCCCCC
- inhibition [3]: Active

SMILES: CCCCCCCCCCCCCC[C@@H](O)[C@@H](O)[C@H](CO[C@H]1O[C@H](CO)[C@H](O)[C@H](O)[C@H]1O)NC(=O)CCCCCCCCCCc1ccccc1
- inhibition [3]: Active

SMILES: CCCCCCCCCCCCCCCCCCCCCCCC(=O)N[C@@H](CO[C@H]1O[C@H](CO)[C@H](O)[C@H](O)[C@H]1O)[C@H](O)[C@H](O)CCCCC
- inhibition [3]: inactive

SMILES: CCCCCCCCCCCCCC[C@@H](O)[C@@H](O)[C@H](CO[C@H]1O[C@H](C(=O)O)[C@H](O)[C@H](O)[C@H]1O)NC(=O)CCCCCCCCCCc1ccc(F)cc1
- Survival [5]: 60%
- inhibition [1]: Active
- Survival [2]: 71%
- Survival [6]: 22%
- Survival [7]: 0%
- Survival [8]: 25%
- Survival [9]: 60%
- inhibition [4]: Active
- Survival [10]: inactive

SMILES: CCCCCCCCCCCCCC[C@@H](O)[C@@H](O)[C@H](CO[C@H]1O[C@H](C(=O)O)[C@H](O)[C@H](O)[C@H]1O)NC(=O)CCCCCCCCCCc1ccc(Oc2ccc(F)cc2)cc1
- Survival [5]: 40%
- inhibition [1]: Active
- Survival [2]: 64%
- inhibition [11]: Active
- Survival [7]: 23%
- Survival [8]: 20%
- Survival [9]: 80%
- inhibition [12]: inactive
- inhibition [4]: Active
- Survival [10]: inactive
